# KCNQ1 inh: inhibitors of human KCNQ1 potassium channel; P51787; CHO-K1 KCNQ1, FluxOR thallium flux fluorescence; active compounds read high; B-score at 10 µM; hit rate 1.3% among 310,000; AID 2642;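 active = compounds whose thallium flux B-score, printed positive for inhibition, exceeds three library SD while starting fluorescence stays within three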;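 also: channel opened by potassium depolarization with thallium stimulus after 20 min compound exposure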
# Target sequence (P51787 whole entry, looked up): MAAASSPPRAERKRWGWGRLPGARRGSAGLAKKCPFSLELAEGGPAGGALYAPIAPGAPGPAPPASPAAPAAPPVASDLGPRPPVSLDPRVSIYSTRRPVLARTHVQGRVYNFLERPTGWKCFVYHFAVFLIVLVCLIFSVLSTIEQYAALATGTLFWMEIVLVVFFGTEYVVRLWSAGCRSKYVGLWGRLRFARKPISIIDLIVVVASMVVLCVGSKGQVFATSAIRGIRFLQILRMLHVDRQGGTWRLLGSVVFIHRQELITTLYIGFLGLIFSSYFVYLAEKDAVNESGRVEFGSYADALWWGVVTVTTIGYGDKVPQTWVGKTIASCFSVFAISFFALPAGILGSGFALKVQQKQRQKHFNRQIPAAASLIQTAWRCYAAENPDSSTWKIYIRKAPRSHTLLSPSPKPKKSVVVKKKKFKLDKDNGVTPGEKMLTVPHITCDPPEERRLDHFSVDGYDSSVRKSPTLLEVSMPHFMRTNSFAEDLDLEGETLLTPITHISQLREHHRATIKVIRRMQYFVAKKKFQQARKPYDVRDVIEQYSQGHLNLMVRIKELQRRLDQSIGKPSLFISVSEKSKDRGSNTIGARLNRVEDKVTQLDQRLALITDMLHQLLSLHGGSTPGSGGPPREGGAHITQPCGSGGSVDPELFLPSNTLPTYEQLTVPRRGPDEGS
# KCNQ1 act: potentiators or activators of human KCNQ1 potassium channel. AID 2648. hit rate 0.35% among 310,000. B-score at 10 µM. CHO-K1 KCNQ1, thallium flux FluxOR fluorescence; active compounds read high. P51787;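 active = fluorescence ratio B-score, a plate-corrected score, at least three library SD, with initial intensity B-score within 5 SD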
#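 Medium – assay buffer, equal DMSO in all wells · Material – CHO-K1 cell line with stable KCNQ1 potassium channel expression · Signal – kinetic FluxOR thallium fluorescence, 10-s 1-Hz baseline, 110-s post-stimulus read · Compound – single concentration per compound, DMSO matched to controls · Schedule – 37 °C overnight plating, 90-min dark dye load, 20-min compound pretreatment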
# Kir21 block: inhibitors of mouse Kir2.1 inward-rectifier potassium channel; P35561; HEK293-Kir2.1, FluxOR thallium flux fluorescence; active compounds read low; B-score at 10 µM; hit rate 0.85% among 310,000;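 active = fluorescence ratio B-score at or below minus 3 SD of library scores, with starting-brightness B-score within 2 SD, cut at about -4.2 in these data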;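 also: channel flux triggered by added potassium and thallium sulfate stimulus; B-score of peak minus minimum fluorescence over baseline after thallium stimulus; more negative B-score means stronger Kir2.1 block with less thallium influx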
# KCNK3 inh: human KCNK3 channel inhibition, primary screen; CHO-KCNK3 thallium flux, FluxOR fluorescence; active compounds read low; B-score at 10 µM; O14649; hit rate 0.84% among 340,000; AID 602410;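 active = B-score under library mean minus 4 SD, starting fluorescence ratio at most library mean plus 5 SD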;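 also: more negative B-score means stronger inhibition of thallium flux through KCNK3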
# hERG rescue: compounds protecting human hERG from proarrhythmic drug block. CHO-hERG, FluxOR thallium flux, dofetilide IC70 present. activation (rescue from dofetilide block), less the hit threshold, % at 10 µM. hit rate 0.51% among 310,000. AID 1511;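 active = activation above the mean of controls blocked by dofetilide plus 5 SD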;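 also: thallium influx through hERG after potassium depolarization seen as dye fluorescence rise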
# KCNK9 block: human KCNK9 channel inhibition | HEK293 KCNK9, FluxOR thallium flux fluorescence; active compounds read low | B-score at 10 µM | hit rate 1.2% among 310,000 | AID 488922;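 active = ratio B-score over 3 SD below the library mean, with starting fluorescence within 5 SD of its mean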;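 also: negative B-score means less thallium flux so channel inhibition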
# KCNK9 block conf: human KCNK9 inhibitor confirmation. inhibition, % at 10 µM. HEK293 KCNK9 cells, FluxOR thallium flux fluorescence. hit rate 43% among 4,900. AID 492992. shares compounds with KCNK9 block;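 active = thallium signal inhibited by more than 5 SD of the compound-free buffer control wells, on both duplicate plates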;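 also: 0% = assay buffer control wells without compound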
# Kir2-1 spec: selectivity of KCNK9 modulators against mouse Kir2.1. shares compounds with KCNK9 block. Kir2.1 cells, FluxOR thallium flux fluorescence. hit rate 4% among 4,900. AID 492993. inhibition, % at 10 µM;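 active = thallium signal drop more than 5 SD beyond the mean of the no-compound control wells, seen in both duplicate plates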;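 also: signal is fluorescence rise after thallium addition divided by baseline fluorescence; plate controls were assay buffer only for no effect and full block by chlorpromazine control for full effect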
# KCNK9 uninduced: non-induced cell nonspecific activity of KCNK9 modulators; hit rate 40% among 4,900; non-induced KCNK9-HEK293, FluxOR thallium flux; shares compounds with KCNK9 block; AID 492997; inhibition, % at 10 µM;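 active = thallium signal drop beyond 5 SD of the untreated control mean, on both duplicate plates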;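 also: plate controls were buffer only IC0 wells for no effect and SID17386958 at its maximal inhibitory level for full effect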
# Active calls of the source: *; i = inactive; / = no result shown. Most compounds without a hit are left out; they make up all but 3.7% or so of the library.
SMILES,KCNQ1 inh,KCNQ1 act,Kir21 block,KCNK3 inh,hERG rescue,KCNK9 block,KCNK9 block conf,Kir2-1 spec,KCNK9 uninduced
CC(CCc1ccco1)N(C)S(=O)(=O)c1csc(C(N)=O)c1 (stereo unspecified),i,i,-1,i,-3,i,/,/,/
COc1ccc(N2CCN(C(=O)COC(=O)CNC(=O)c3cccc(OC(F)F)c3)CC2)cc1,/,/,/,i,/,/,/,/,/
NC(=O)N/N=C/C=C/c1ccc(F)cc1,i,i,0.48,i,-8,i,/,/,/
COc1ccc(OC)c(NC(=O)COC(=O)CCCN=C2NS(=O)(=O)c3ccccc32)c1,/,/,/,i,/,/,/,/,/
CCN(CC1COc2ccccc2O1)C(=S)Nc1ccc(F)cc1 (stereo unspecified),i,i,0.07,i,-9,i,/,/,/
O=C(O)CN1C(=O)/C(=C\c2cccc(OCc3ccccc3F)c2)SC1=S,i,i,0.47,i,-9,i,i,i,i
CCOC(=O)c1sc(NC(=S)NC(=O)c2ccccc2Cl)c(C(=O)OCC)c1C,i,i,0,i,-8,-9.1*,i,i,i
Cc1ccc(NC(=O)c2ncn(CC(=O)N3CCN(c4ccccn4)CC3)n2)cc1C,/,/,/,i,/,/,/,/,/
Cc1ccccc1Nc1ncnc2c1cnn2-c1ccccc1,i,i,-0.67,i,-11,-9.5*,i,i,i
COc1ccc(NC(=O)c2ccco2)cc1S(=O)(=O)N1CCCCC1,i,i,0.01,i,-6,i,i,i,i
O=C1C(Cc2ccccc2)Nc2ncnc(N3CCc4ccccc4C3)c2N1Cc1ccccc1 (stereo unspecified),/,/,/,i,/,/,/,/,/
CCN(Cc1cc(=O)oc2cc(C)ccc12)c1ccccc1,i,i,-0.42,i,-6,i,/,/,/
COc1cc(/C=N/n2cnnc2)ccc1OCc1ccc(C)cc1,i,i,0.07,i,-9,i,/,/,/
CCOc1ccc(N2C(=O)c3cccnc3C2Nc2ccc(C)c(C)c2)cc1 (stereo unspecified),i,i,-0.02,i,-11,i,i,i,i
COc1cc(C(=O)OCC(=O)N2CCC(Cc3ccccc3)CC2)cc(OC)c1OC,i,i,0.42,i,-6,i,i,i,i
C/C=C/c1ccc(OCCNCc2ccccc2)c(OC)c1,i,i,-0.65,i,-10,i,/,/,/
COc1ccc(-n2nnnc2/C=C/Nc2cc(C(F)(F)F)ccc2OC)cc1,i,i,1.8,i,-9,-12*,34%*,i,43%*
CC(C)C(c1nnnn1Cc1ccccc1)N(Cc1ccco1)Cc1cccs1 (stereo unspecified),i,i,-1.8,i,-4,i,/,/,/
COc1cccc(NC(=O)c2ccco2)c1,i,i,-1.1,i,-7,i,/,/,/
CCn1c(C(=O)N2CCc3ccccc3C2)cc2sccc21,i,i,-0.23,i,-11,i,i,i,i
CCOC(=O)N1CCC(n2c(SCC(=O)NCc3ccccc3)nc3ccccc3c2=O)CC1,i,i,-1.3,i,-15,i,/,/,/
C=CCc1ccccc1OCC(O)CN1CCN(CCN2C(=O)c3cccc4cccc(c34)C2=O)CC1 (stereo unspecified),i,i,-2.2,i,-31,i,i,i,i
C=CCN1C(=S)CC(c2ccccc2)=Nc2ccccc21,i,i,-2.2,i,-6,i,/,/,/
Cc1c(NC(=S)NC(=O)c2ccccc2Cl)c(=O)n(-c2ccccc2)n1C,i,i,-0.11,i,-3,i,/,/,/
COc1ccc(Cl)cc1NC(=O)CSc1nc(N2CCCCC2)nc(N2CCCCC2)n1,i,i,-0.62,i,-2,-11*,36%*,i,26%*
SMILES,KCNQ1 inh,KCNQ1 act,Kir21 block,KCNK3 inh,hERG rescue,KCNK9 block,KCNK9 block conf,Kir2-1 spec,KCNK9 uninduced
O=C(O)c1ccccc1-c1ccccc1C(=O)Nc1ccc(-c2nc3cc(Cl)ccc3o2)cc1,i,i,-0.03,i,-17,i,i,i,i
COc1ccc(/C=C/c2onc(C)c2S(=O)(=O)N2CCC(C(=O)N3CCC(C)CC3)CC2)cc1,i,i,-0.75,i,-9,i,/,/,/
CCCCN(C)C(=O)C1CCN(c2ccc(S(=O)(=O)N3CCOCC3)cc2[N+](=O)[O-])CC1,i,i,0.05,i,-6,i,/,/,/
CCC(=O)N1c2ccc(S(=O)(=O)N3CCN(c4cc(C)ccc4C)CC3)cc2CC1C (stereo unspecified),i,i,1.7,i,-9,i,i,i,i
CCOC(=O)C1=C(COC(=O)c2ccc(OC)c(OC)c2OC)NC(=O)NC1C (stereo unspecified),i,i,-0.85,i,-9,i,/,/,/
Cc1ccc(-c2ccc([C@H]3[C@H]4C=CC[C@@H](C)[C@@H]4C(=O)N3Cc3ccccc3)c(F)c2)cc1,i,i,0.18,i,-9,i,/,/,/
CC1CCN(S(=O)(=O)c2ccc3c(c2)N(CC(=O)NCCN2C(C)CCCC2C)C(=O)CS3)CC1 (stereo unspecified),i,i,-1.6,i,-1,i,/,/,/
CCOC(=O)CN1C(=O)C(Sc2n[nH]c(-c3ccc(O)cc3)n2)CCc2ccccc21 (stereo unspecified),i,i,1.3,i,-20,-9.4*,36%*,i,i
O=C(CCc1nc2ccccc2s1)OCc1ccccc1,i,i,-0.91,i,-3,i,i,i,i
Cc1cc(C)c(C)c(S(=O)(=O)NCC(=O)NCC2CCCCC2)c1C,i,i,-2.5,i,-4,-12*,34%*,i,26%*
CC(Oc1ccc(F)cc1)C(=O)Nc1ccccc1N1CCCCC1 (stereo unspecified),6*,i,-3.3,i,-13,-8.5*,52%*,46%*,32%*
CC(C)N(Cc1ccccc1)S(=O)(=O)c1cccs1,i,i,-4.8*,-11*,-3,-8.5*,40%*,i,37%*
Brc1ccccc1OCCNCc1ccccc1,i,i,-1.3,i,-9,i,/,/,/
CCOc1ncccc1C(=O)NCC(c1ccco1)N1CCCCC1 (stereo unspecified),/,/,/,i,/,/,/,/,/
